# Data: ChEMBL document CHEMBL1131067, “Tolerance in the replacement of the benzhydrylic O atom in 4-[2-(diphenylmethoxy)ethyl]-1-benzylpiperidine derivatives by an N atom: development of new-generation potent and selective N-analogue molecules for the dopamine transporter” (J Med Chem, 1998)
# Assays:
# [1] = target: T1, Sodium-dependent dopamine transporter (Homo sapiens, UniProt Q01959); assay: Affinity was evaluated using [3H]WIN-35428 (radioligand) on Cloned human Dopamine transporter expressed in HEK cells; format: cell-based, HEK293
# [2] = target: Sodium-dependent dopamine transporter (Rattus norvegicus, UniProt P23977); assay: IC50 value was evaluated using [3H]WIN-35428 (radioligand) on Dopamine transporter in rat striatum.; format: tissue-based
# [3] = target: T1, Sodium-dependent dopamine transporter; assay: Affinity was evaluated using [3H]DA (radioligand) on Cloned human Dopamine transporter expressed in HEK cells; format: cell-based, HEK293
# Summary of the method: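 HEK-293 cells stably expressing cloned hDAT, suspended intact; preincubated with inhibitor 15 min at room temperature in pH 7.4 Na phosphate/NaCl/KCl/MgSO4/glucose/CaCl2 buffer with 0.1 mM tropolone, then [3H]dopamine added for 8 min more; ended with ice-cold buffer. Compounds from DMSO stocks, 0.5% final DMSO, at least five concentrations.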
# [4] = target: Sodium-dependent serotonin transporter (Homo sapiens, UniProt P31645); assay: Affinity was evaluated using [3H]citalopram (radioligand) on human serotonin transporter expressed in HEK cells; format: cell-based, HEK293
# [5] = target: Sodium-dependent serotonin transporter (Rattus norvegicus, UniProt P31652); assay: IC50 value was evaluated using [3H]citalopram (radioligand) on serotonin transporter in rat striatum.; format: tissue-based
# Sequence of Sodium-dependent serotonin transporter (Rattus norvegicus, UniProt P31652) (P31652 whole entry): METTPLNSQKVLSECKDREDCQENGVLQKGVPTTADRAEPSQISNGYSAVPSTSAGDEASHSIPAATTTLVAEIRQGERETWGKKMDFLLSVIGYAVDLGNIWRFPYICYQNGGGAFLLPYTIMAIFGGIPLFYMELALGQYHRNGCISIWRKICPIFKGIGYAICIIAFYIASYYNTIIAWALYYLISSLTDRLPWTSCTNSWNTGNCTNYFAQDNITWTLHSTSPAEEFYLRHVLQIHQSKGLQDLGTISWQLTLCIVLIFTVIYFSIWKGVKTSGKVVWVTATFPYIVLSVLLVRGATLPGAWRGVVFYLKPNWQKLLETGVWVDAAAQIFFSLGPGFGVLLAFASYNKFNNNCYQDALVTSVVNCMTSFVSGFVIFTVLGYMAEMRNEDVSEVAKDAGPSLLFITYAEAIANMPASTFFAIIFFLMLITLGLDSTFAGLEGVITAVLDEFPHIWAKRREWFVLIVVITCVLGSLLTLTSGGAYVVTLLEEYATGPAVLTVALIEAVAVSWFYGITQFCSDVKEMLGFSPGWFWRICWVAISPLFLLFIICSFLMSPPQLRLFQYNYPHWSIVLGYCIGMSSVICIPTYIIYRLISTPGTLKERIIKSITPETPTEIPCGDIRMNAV
# Sequence of Sodium-dependent serotonin transporter (Homo sapiens, UniProt P31645) (P31645 whole entry): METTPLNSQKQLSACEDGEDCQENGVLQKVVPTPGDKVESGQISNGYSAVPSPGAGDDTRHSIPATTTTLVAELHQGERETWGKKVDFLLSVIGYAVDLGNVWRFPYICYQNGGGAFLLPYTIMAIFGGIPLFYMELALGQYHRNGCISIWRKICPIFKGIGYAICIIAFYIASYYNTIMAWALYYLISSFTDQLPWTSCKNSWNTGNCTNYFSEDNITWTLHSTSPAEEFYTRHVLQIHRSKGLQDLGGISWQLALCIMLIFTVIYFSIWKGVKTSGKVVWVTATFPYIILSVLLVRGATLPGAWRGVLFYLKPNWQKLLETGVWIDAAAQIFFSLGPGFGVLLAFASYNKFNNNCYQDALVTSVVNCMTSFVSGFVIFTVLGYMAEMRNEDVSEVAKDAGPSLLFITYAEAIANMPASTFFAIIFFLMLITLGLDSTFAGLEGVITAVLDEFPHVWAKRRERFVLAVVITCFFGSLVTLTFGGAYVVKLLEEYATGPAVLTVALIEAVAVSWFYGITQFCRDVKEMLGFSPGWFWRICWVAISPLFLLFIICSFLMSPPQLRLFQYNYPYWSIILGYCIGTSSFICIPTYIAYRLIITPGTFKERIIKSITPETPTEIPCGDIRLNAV
# T1 sequence (Q01959 whole entry): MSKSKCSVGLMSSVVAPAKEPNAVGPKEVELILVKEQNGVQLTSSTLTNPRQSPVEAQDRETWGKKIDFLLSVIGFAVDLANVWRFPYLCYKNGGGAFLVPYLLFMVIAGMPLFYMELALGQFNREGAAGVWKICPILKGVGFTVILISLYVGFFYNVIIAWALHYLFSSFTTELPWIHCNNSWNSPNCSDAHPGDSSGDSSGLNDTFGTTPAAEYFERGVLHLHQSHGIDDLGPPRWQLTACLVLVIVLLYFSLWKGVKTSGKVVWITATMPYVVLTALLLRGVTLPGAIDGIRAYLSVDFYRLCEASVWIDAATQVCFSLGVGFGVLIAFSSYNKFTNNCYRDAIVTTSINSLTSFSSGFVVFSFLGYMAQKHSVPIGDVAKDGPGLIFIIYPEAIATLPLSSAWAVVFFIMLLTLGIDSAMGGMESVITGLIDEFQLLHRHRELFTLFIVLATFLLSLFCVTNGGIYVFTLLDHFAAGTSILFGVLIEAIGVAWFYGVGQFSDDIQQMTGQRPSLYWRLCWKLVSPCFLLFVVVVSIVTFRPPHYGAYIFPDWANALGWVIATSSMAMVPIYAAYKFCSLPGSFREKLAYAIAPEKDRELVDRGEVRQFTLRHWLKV
# Sequence of Sodium-dependent dopamine transporter (Rattus norvegicus, UniProt P23977) (P23977 whole entry): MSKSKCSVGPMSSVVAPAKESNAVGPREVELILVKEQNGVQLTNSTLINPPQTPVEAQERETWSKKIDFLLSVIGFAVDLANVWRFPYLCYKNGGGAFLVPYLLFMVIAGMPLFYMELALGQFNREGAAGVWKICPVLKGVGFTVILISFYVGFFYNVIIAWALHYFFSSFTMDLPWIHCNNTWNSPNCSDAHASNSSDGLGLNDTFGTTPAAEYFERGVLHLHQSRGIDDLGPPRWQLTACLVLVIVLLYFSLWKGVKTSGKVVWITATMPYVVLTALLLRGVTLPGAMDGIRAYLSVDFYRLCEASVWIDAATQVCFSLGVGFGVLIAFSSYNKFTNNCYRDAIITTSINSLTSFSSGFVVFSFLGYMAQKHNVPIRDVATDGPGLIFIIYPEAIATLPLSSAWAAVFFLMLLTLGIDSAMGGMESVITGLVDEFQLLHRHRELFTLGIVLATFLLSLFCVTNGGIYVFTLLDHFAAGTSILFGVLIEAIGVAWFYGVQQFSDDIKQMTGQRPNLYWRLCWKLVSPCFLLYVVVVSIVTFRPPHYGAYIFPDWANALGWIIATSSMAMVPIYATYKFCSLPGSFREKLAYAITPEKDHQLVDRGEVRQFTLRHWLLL
SMILES,IC50 [1] [nM],IC50 [2] [nM],IC50 [3] [nM],IC50 [4] [nM],IC50 [5] [nM]
Fc1ccc(C(OCCC2CCN(Cc3ccccc3)CC2)c2ccc(F)cc2)cc1,35,–,–,–,–
O=C(CC1CCN(Cc2ccc(F)cc2)CC1)NC(c1ccccc1)c1ccccc1,3210,–,–,49200,–
Fc1ccc(CN2CCC(CCOC(c3ccccc3)c3ccccc3)CC2)cc1,37.6,–,–,–,–

# More lines, now with the values ahead:
IC50 [1] [nM],IC50 [2] [nM],IC50 [3] [nM],IC50 [4] [nM],IC50 [5] [nM],SMILES
30,9.4,32,5850,585,Fc1ccc(CN2CCC(CCNC(c3ccccc3)c3ccccc3)CC2)cc1
33,–,58,10700,–,Fc1ccc(C(NCCC2CCN(Cc3ccccc3)CC2)c2ccc(F)cc2)cc1
